Measured values published in ChEMBL document CHEMBL1138529, “Efficacy, pharmacokinetics, and metabolism of tetrahydroquinoline inhibitors of Plasmodium falciparum protein farnesyltransferase” (Antimicrob Agents Chemother, 2007).
Active and inactive are the calls of the source.

Legend:
[1] = Inhibition of […] GABA-gated chloride channel at 10 uM
How it was run: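 Radioligand displacement screen at a 10 μM test concentration, run by a contract lab across a panel of 50 receptors, pharmacologically active ion channels and transporters. The read-out is the decrease in specific radiolabeled ligand binding, expressed as a percentage. A decrease above 50% was considered significant.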

[2] = Oral bioavailability in Sprague-Dawley rat; assay type: ADME, organism-based; conditions: in vivo
How it was run: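 Female Sprague-Dawley rats, 10-12 weeks, three per group. Oral gavage at 50 mg/kg and jugular-catheter i.v. dose at 2 mg/kg, both in 3% EtOH-7% Tween 80-90% saline. Plasma taken over time, acetonitrile extraction with internal standard, LC/MS. Bioavailability computed as oral AUC/i.v. AUC.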

[3] = target: Melatonin receptor type 1A (Homo sapiens) (UniProt P48039); assay: Inhibition of melatonin MT1 receptor at 10 uM
How it was run: (§1)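 Radioligand displacement at a contract lab across a panel of 50 receptors, ion channels and transporters, single test concentration 10 μM; loss of specific ligand binding reported as percent, with >50% decrease counted as significant.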

Rattus norvegicus [4] = assay: Toxicity in Plasmodium berghei NK65 infected Sprague-Dawley rat assessed as effect on white blood cell differentials at 50 mg/kg, perorally administered every 8 hrs for 3 days; assay type: organism-based; parameters: dose 50 mg/kg, route oral; conditions: in vivo, po
How it was run: (§2)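 Female Sprague-Dawley rats, 10-12 weeks, n = 3 per schedule. Dosed 50 mg/kg by oral gavage every 8 h or every 12 h for 72 h. At the end of dosing, blood was sent to a clinical laboratory for complete blood counts, white cell differentials, electrolytes, glucose, renal function, liver enzymes and cholesterol.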

Salmonella typhimurium [5] = assay: Genotoxicity in Salmonella enterica serovar Typhimurium TA100 assessed as increase in number of revertants in presence of rat liver S9 fraction by Ames test; assay type: toxicity, organism-based; conditions: salmonella enterica subsp. enterica serovar typhimurium
How it was run: (§3)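 Liquid-culture Ames assay run by a contractor: S. Typhimurium TA98 and TA100 exposed for 96 h in histidine-free medium, with and without rat liver S9, at 5, 10, 50 and 100 μM (plus higher concentrations); growth read spectrophotometrically by pH-indicator colour change. Parallel bacterial cytotoxicity assay at same concentrations.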

Plasmodium berghei = assay: Antiplasmodial activity as reduced parasitaemia against Plasmodium berghei NK65 infected Sprague-Dawley rat at 50 mg/kg every 12 hrs peroral dose for 3 days
[6] = Cmax in BALB/c mouse at 50 mg/kg, po; assay type: ADME, organism-based; parameters: dose 50 mg/kg, route oral; conditions: in vivo
How it was run: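 50 mg/kg by oral gavage in 3% EtOH-7% Tween 80-90% normal saline to groups of three females (BALB/c mice, 8–10 weeks, tail bleed; Sprague-Dawley rats, 10–12 weeks, saphenous vein). Plasma extracted with acetonitrile/internal standard, LC/MS; means of three animals. Oral elimination half-life depends on absorption rate as well as elimination.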

[7] = target: D(2) dopamine receptor (Homo sapiens) (UniProt P14416); assay: Inhibition of dopamine D2S receptor at 10 uM; how it was run: as §1
Rattus norvegicus [8] = assay: Toxicity in Plasmodium berghei NK65 infected Sprague-Dawley rat assessed as effect on glucose levels at 50 mg/kg, perorally administered every 8 hrs for 3 days; assay type: organism-based; parameters: dose 50 mg/kg, route oral; conditions: in vivo, po; how it was run: as §2
[9] = target: Delta-type opioid receptor (Homo sapiens) (UniProt P41143); assay: Inhibition of delta opioid receptor at 10 uM; how it was run: as §1
[10] = target: Melanocortin receptor 4 (Homo sapiens) (UniProt P32245); assay: Inhibition of MC4 receptor at 10 uM
How it was run: (§4)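 Radioligand displacement screen by a contractor across 50 receptors, ion channels and transporters, test compound at 10 μM; decrease in specific ligand binding expressed as percentage, with >50% decrease taken as significant.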

[11] = target: Substance-K receptor (Homo sapiens) (UniProt P21452); assay: Inhibition of NK2 receptor at 10 uM; how it was run: as §4
[12] = target: Neuropeptide Y receptor type 2 (Homo sapiens) (UniProt P49146); assay: Inhibition of neuropeptide Y2 receptor at 10 uM; how it was run: as §1
[13] = target: Vasoactive intestinal polypeptide receptor 1 (Homo sapiens) (UniProt P32241); assay: Inhibition of VIP1 receptor at 10 uM; how it was run: as §4
Rattus norvegicus [14] = assay: Toxicity in Plasmodium berghei NK65 infected Sprague-Dawley rat assessed as effect on glucose levels at 50 mg/kg, perorally administered every 12 hrs for 3 days; assay type: organism-based; parameters: dose 50 mg/kg, route oral; conditions: in vivo, po, in the assay text read “every 8 hrs” for “every 12 hrs”; how it was run: as §2
[15] = target: Galanin receptor type 2 (Homo sapiens) (UniProt O43603); assay: Inhibition of Galanin receptor type 2 at 10 uM; how it was run: as §4
Salmonella typhimurium [16] = assay: Genotoxicity in Salmonella enterica serovar Typhimurium TA98 assessed as increase in number of revertants in presence of rat liver S9 fraction by Ames test; assay type: toxicity, organism-based; conditions: salmonella enterica subsp. enterica serovar typhimurium; how it was run: as §3
[17] = Permeability from apical to basolateral side in human Caco-2 cells; assay type: ADME, cell-based; conditions: read-out: permeability
Mus musculus = assay: Toxicity in BALB/c mouse at 50 mg/kg, po; assay type: organism-based; parameters: dose 50 mg/kg, route oral; conditions: in vivo
[18] = target: C-C chemokine receptor type 1 (Homo sapiens) (UniProt P32246); assay: Inhibition of CCR1 receptor at 10 uM; how it was run: as §4
[19] = target: Adenosine receptor A1 (Homo sapiens) (UniProt P30542); assay: Inhibition of adenosine A1 receptor at 10 uM; how it was run: as §4
Adenosine receptor A1 (Homo sapiens), sequence (P30542 whole entry): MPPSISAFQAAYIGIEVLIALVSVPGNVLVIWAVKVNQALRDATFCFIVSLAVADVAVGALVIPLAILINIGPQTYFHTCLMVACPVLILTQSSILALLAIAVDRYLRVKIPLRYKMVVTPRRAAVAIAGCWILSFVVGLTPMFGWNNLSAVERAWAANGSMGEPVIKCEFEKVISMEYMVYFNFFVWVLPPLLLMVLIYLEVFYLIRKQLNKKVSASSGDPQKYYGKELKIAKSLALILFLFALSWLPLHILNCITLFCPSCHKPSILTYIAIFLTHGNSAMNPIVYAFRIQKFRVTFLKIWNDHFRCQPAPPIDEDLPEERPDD

Substance-K receptor (Homo sapiens), sequence (P21452 whole entry): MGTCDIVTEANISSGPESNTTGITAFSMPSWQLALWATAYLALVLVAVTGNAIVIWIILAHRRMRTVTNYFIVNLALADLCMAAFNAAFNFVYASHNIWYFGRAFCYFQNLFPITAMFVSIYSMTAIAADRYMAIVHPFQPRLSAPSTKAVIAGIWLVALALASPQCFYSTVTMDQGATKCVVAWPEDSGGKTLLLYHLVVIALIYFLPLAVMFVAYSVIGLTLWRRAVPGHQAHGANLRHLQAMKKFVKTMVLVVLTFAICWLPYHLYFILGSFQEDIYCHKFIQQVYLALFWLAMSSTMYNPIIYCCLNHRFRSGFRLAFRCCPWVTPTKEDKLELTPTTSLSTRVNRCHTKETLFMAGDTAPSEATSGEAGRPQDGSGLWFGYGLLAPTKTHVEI
D(2) dopamine receptor (Homo sapiens), sequence (P14416 whole entry): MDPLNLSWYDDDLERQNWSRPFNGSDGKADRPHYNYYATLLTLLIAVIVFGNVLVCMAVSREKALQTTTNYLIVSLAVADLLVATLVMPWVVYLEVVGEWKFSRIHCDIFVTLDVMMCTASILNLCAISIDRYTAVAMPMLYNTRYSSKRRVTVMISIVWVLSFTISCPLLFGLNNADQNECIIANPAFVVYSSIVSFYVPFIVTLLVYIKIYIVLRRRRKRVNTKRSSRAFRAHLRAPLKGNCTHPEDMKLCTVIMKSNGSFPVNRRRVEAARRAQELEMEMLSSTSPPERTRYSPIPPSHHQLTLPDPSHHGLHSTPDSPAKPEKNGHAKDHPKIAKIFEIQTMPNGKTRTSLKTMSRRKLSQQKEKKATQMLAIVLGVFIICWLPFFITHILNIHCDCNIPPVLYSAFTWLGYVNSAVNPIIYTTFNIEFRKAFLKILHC
C-C chemokine receptor type 1 (Homo sapiens), sequence (P32246 whole entry): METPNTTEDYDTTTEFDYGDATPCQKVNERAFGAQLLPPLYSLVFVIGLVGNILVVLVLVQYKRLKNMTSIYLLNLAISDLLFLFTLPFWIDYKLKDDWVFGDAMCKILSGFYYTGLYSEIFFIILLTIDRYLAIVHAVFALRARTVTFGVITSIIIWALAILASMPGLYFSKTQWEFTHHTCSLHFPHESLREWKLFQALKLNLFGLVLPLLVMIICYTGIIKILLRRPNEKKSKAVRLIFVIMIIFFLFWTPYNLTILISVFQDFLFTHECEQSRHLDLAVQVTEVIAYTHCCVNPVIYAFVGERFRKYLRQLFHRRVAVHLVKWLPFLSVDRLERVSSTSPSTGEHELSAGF
Neuropeptide Y receptor type 2 (Homo sapiens), sequence (P49146 whole entry): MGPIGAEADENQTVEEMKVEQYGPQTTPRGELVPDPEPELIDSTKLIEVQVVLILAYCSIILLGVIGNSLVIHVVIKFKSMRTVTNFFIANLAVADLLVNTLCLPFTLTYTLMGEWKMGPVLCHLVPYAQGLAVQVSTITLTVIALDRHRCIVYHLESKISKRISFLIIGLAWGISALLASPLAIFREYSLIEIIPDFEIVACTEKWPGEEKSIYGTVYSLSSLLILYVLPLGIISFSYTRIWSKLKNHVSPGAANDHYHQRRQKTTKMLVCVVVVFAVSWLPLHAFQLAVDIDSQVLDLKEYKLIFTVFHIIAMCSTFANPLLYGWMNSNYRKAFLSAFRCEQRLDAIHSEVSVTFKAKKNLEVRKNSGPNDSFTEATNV
Melanocortin receptor 4 (Homo sapiens), sequence (P32245 whole entry): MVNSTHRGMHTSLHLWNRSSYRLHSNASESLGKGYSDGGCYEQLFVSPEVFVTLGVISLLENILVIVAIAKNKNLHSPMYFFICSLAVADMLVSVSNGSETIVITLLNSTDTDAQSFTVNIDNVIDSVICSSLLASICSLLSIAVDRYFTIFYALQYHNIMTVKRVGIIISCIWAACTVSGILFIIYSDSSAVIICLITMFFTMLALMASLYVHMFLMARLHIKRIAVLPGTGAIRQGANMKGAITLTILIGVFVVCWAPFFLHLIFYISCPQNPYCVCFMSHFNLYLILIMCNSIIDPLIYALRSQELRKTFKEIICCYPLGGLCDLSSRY
Melatonin receptor type 1A (Homo sapiens), sequence (P48039 whole entry): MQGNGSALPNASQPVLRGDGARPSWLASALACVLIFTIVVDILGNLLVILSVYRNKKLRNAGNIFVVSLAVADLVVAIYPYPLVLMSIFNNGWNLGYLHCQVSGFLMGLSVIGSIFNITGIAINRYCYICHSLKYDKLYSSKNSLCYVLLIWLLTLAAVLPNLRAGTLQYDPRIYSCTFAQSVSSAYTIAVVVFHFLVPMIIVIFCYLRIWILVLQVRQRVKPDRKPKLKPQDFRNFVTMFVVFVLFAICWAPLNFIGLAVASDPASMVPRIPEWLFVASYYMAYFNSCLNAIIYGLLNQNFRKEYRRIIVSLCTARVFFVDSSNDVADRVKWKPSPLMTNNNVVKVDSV
Vasoactive intestinal polypeptide receptor 1 (Homo sapiens), sequence (P32241 whole entry): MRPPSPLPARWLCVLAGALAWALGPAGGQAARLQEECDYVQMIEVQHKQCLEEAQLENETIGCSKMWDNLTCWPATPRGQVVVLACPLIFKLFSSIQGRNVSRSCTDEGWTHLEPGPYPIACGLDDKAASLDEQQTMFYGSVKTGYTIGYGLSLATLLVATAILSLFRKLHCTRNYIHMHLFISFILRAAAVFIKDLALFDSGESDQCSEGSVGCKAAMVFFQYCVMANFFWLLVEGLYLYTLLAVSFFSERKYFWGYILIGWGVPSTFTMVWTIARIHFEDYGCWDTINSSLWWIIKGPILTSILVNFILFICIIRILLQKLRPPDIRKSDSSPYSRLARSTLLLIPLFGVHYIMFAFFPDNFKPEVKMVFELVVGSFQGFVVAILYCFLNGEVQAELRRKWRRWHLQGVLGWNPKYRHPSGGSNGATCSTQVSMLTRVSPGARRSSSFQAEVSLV
Galanin receptor type 2 (Homo sapiens), sequence (O43603 whole entry): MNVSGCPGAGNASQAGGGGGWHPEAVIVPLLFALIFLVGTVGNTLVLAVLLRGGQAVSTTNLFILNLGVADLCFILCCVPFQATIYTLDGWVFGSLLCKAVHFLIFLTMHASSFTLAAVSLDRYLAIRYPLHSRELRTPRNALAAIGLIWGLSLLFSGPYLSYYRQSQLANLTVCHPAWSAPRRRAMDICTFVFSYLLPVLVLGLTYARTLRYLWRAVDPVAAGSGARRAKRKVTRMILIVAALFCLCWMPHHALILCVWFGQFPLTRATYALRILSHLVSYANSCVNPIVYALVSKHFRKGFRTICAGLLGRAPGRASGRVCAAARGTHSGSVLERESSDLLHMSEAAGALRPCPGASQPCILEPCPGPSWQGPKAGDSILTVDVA
Delta-type opioid receptor (Homo sapiens), sequence (P41143 whole entry): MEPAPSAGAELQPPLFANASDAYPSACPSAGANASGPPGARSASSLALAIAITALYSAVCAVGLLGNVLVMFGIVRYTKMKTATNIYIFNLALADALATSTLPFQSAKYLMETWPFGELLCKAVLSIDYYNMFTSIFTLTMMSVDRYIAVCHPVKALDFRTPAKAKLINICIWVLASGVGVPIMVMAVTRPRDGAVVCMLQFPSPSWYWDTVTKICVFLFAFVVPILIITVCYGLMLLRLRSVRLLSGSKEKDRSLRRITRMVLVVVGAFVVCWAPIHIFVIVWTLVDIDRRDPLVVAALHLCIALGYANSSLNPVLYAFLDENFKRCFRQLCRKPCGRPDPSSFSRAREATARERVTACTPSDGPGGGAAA

COC(=O)N1CCC(CN(C2Cc3cc(C#N)ccc3N(Cc3cncn3C)C2)S(=O)(=O)c2ccccn2)CC1 (stereo unspecified)
1.1 ×10⁻⁶ cm/s: Papp A→B [17]
Non-toxic: Activity (Rattus norvegicus [4]) | Activity (Salmonella typhimurium [5]) | Activity (Rattus norvegicus [8]) | Activity (Rattus norvegicus [14]) | Activity (Salmonella typhimurium [16]) | Activity (Mus musculus)
82%: bioavailability [2]
4.2 µM: Cmax [6]
inactive: inhibition [1] | inhibition [3] | Activity (Plasmodium berghei) | inhibition [7] | inhibition [9] | inhibition [10] | inhibition [11] | inhibition [12] | inhibition [13] | inhibition [15] | inhibition [18] | inhibition [19]
